ChEMBL document CHEMBL1137658, “Effect of caspofungin on metabolite profiles of Aspergillus species determined by nuclear magnetic resonance spectroscopy” (2007)
The source made the active and inactive calls. The rule behind the calls is not given here.

Legend:
[1] = test system: Aspergillus fumigatus; test: Antifungal activity against Aspergillus fumigatus isolate 06-067-1639 assessed as lowest drug concentration resulting in aberrant hyphal growth after 48 hrs by broth microdilution method; assay type: functional
In short: (§1)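 Caspofungin tested by modified CLSI M38-A microdilution in RPMI 1640 plus 2% glucose, l-glutamine, MOPS pH 7. Serial dilutions 0.03125 to 16 μg/ml; duplicate plates. MEC = lowest concentration giving aberrant hyphal growth on inverted-microscope examination, read at 48 h.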

[2] = test system: Aspergillus fumigatus; test: Antifungal activity against Aspergillus fumigatus ATCC 204305 assessed as lowest drug concentration resulting in aberrant hyphal growth after 48 hrs by broth microdilution method; assay type: functional; in short: as §1
[3] = test system: Aspergillus fumigatus; test: Antifungal activity against Aspergillus fumigatus ATCC 204305 assessed as lowest drug concentration resulting in aberrant hyphal growth after 72 hrs by broth microdilution method; assay type: functional
[4] = test system: Aspergillus terreus; test: Antifungal activity against Aspergillus terreus isolate 06-059-2428 assessed as lowest drug concentration resulting in aberrant hyphal growth after 48 hrs by broth microdilution method; assay type: functional; in short: as §1
[5] = test system: Aspergillus terreus; test: Antifungal activity against Aspergillus terreus isolate 04-188-2548 assessed as lowest drug concentration resulting in aberrant hyphal growth after 48 hrs by broth microdilution method; assay type: functional; in short: as §1
[6] = test system: Aspergillus niger; test: Antifungal activity against Aspergillus niger isolate 05-290-2479 assessed as lowest drug concentration resulting in aberrant hyphal growth after 48 hrs by broth microdilution method; assay type: functional; in short: as §1
[7] = test system: Aspergillus niger; test: Antifungal activity against Aspergillus niger isolate 05-112-3701 assessed as lowest drug concentration resulting in aberrant hyphal growth after 48 hrs by broth microdilution method; assay type: functional; in short: as §1
[8] = test system: Aspergillus nidulans; test: Antifungal activity against Aspergillus nidulans isolate 05-326-1785 assessed as lowest drug concentration resulting in aberrant hyphal growth after 72 hrs by broth microdilution method; assay type: functional
[9] = test system: Aspergillus nidulans; test: Antifungal activity against Aspergillus nidulans isolate 00-202661 assessed as lowest drug concentration resulting in aberrant hyphal growth after 72 hrs by broth microdilution method; assay type: functional
[10] = test system: Aspergillus flavus; test: Antifungal activity against Aspergillus flavus ATCC 204304 assessed as lowest drug concentration resulting in aberrant hyphal growth after 48 hrs by broth microdilution method; assay type: functional; in short: as §1
[11] = test system: Aspergillus flavus; test: Antifungal activity against Aspergillus flavus isolate 05-314-1100 assessed as lowest drug concentration resulting in aberrant hyphal growth after 48 hrs by broth microdilution method; assay type: functional; in short: as §1
[12] = test system: Aspergillus fumigatus; test: Inhibition of metabolite production in Aspergillus fumigatus isolate 06-067-1639 assessed as inhibition of glycine betaine production at => 1 ug/ml; assay type: functional, organism-based
[13] = test system: Aspergillus fumigatus; test: Inhibition of metabolite production in Aspergillus fumigatus isolate 06-067-1639 assessed as inhibition of malate and fumarate production at 2 to 4 ug/ml; assay type: functional
[14] = test system: Aspergillus fumigatus; test: Inhibition of metabolite production in Aspergillus fumigatus ATCC 204305 assessed as lowest drug concentration required to inhibit 50% malate production after 48 hrs in presence of 0.2 % glucose by NMR spectroscopy; assay type: functional
In short: (§2)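 A. fumigatus ATCC 204305 incubated 48 h and 72 h with caspofungin in RPMI 1640 containing 0.2% glucose instead of 2%. ¹H NMR of medium. MEP from malate peak area, taken at ≥50% reduction.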

[15] = test system: Aspergillus fumigatus; test: Inhibition of metabolite production in Aspergillus fumigatus ATCC 204305 assessed as lowest drug concentration required to inhibit 50% malate production after 72 hrs in presence of 0.2 % glucose by NMR spectroscopy; assay type: functional; in short: as §2
[16] = test system: Aspergillus fumigatus; test: Increase in metabolite production in Aspergillus fumigatus isolate 06-067-1639 assessed as paradoxical increase in glycine betain, fumarate, succinate level at 1 ug/ml after 48 hrs; assay type: functional, organism-based
[17] = test system: Aspergillus terreus; test: Inhibition of metabolite production in Aspergillus terreus isolate 06-059-2428 assessed as lowest drug concentration required to inhibit 50% ethanol production after 48 hrs in presence of 2 % glucose by NMR spectroscopy; assay type: functional
In short: (§3)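 Cultures grown in RPMI 1640-2% glucose-MOPS with drug series, 48 h. Culture media analysed by 600-MHz ¹H NMR. MEP taken from stack plots and peak integrals of resolved resonances, as lowest drug concentration suppressing nutrient use or metabolite production by ≥50%. Alternative MEP: lowest concentration raising fumarate >50%.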

[18] = test system: Aspergillus niger; test: Inhibition of metabolite production in Aspergillus niger isolate 05-112-3701 assessed as lowest drug concentration required to inhibit 50% citrate production after 48 hrs in presence of 2 % glucose by NMR spectroscopy; assay type: functional; in short: as §3
[19] = test system: Aspergillus nidulans; test: Inhibition of metabolite production in Aspergillus nidulans isolate 05-326-1785 assessed as lowest drug concentration required to inhibit 50% fumarate production after 72 hrs in presence of 2 % glucose by NMR spectroscopy; assay type: functional
In short: (§4)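 A. nidulans grows slowly, so spectra were recorded after 72 h incubation in RPMI 1640-2% glucose-MOPS with drug dilutions. 600-MHz ¹H NMR of culture medium. Fumarate peak integrals plotted against drug concentration. MEP = lowest concentration with ≥50% fall in fumarate.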

[20] = test system: Aspergillus nidulans; test: Inhibition of metabolite production in Aspergillus nidulans isolate 00-202661 assessed as lowest drug concentration required to inhibit 50% fumarate production after 72 hrs in presence of 2 % glucose by NMR spectroscopy; assay type: functional; in short: as §4
[21] = test system: Aspergillus fumigatus; test: Increase in metabolite production in Aspergillus fumigatus isolate 06-067-1639 assessed as lowest drug concentration required to increase >50% glycine betaine production after 48 hrs in presence of 2 % glucose by NMR spectroscopy; assay type: functional
[22] = test system: Aspergillus flavus; test: Increase in metabolite production in Aspergillus flavus isolate 05-314-1100 assessed as lowest drug concentration required to increase >50% fumarate production after 48 hrs in presence of 2 % glucose by NMR spectroscopy; assay type: functional; in short: as §3
[23] = test system: Aspergillus fumigatus; test: Inhibition of metabolite production in Aspergillus fumigatus ATCC 204305 assessed as lowest drug concentration required to inhibit 50% malate production after 72 hrs in presence of 2 % glucose by NMR spectroscopy; assay type: functional
In short: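 Caspofungin dilutions with A. fumigatus ATCC 204305 in RPMI 1640-2% glucose-MOPS, incubated 72 h. ¹H NMR of medium. MEP = lowest concentration giving ≥50% fall in malate, glycine betaine or fumarate peak areas.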

[24] = test system: Aspergillus fumigatus; test: Inhibition of metabolite production in Aspergillus fumigatus ATCC 204305 assessed as lowest drug concentration required to inhibit 50% malate production after 48 hrs in presence of 2 % glucose by NMR spectroscopy; assay type: functional; in short: as §3
[25] = test system: Aspergillus terreus; test: Inhibition of metabolite production in Aspergillus terreus isolate 04-188-2548 assessed as lowest drug concentration required to inhibit 50% ethanol, malate production after 48 hrs in presence of 2 % glucose by NMR spectroscopy; assay type: functional; in short: as §3
[26] = test system: Aspergillus niger; test: Inhibition of metabolite production in Aspergillus niger isolate 05-290-2479 assessed as lowest drug concentration required to inhibit 50% citrate production after 48 hrs in presence of 2 % glucose by NMR spectroscopy; assay type: functional; in short: as §3
[27] = test system: Aspergillus fumigatus; test: Inhibition of metabolite production in Aspergillus fumigatus ATCC 204305 assessed as lowest drug concentration required to inhibit 50% glycine betain, fumarate, malate production after 48 hrs in presence of 2 % glucose by NMR spectroscopy; assay type: functional; in short: as §3
[28] = test system: Aspergillus flavus; test: Increase in metabolite production in Aspergillus flavus ATCC 204304 assessed as lowest drug concentration required to increase >50% fumarate production after 48 hrs in presence of 2 % glucose by NMR spectroscopy; assay type: functional; in short: as §3
[29] = test system: Aspergillus fumigatus; test: Increase in metabolite production in Aspergillus fumigatus ATCC 204305 assessed as paradoxical increase in glycine betaine, fumarate and succinate level at >= 0.5 ug/ml after 48 hrs

Structure (SMILES): CC[C@H](C)C[C@H](C)CCCCCCCCC(=O)N[C@H]1C[C@@H](O)[C@@H](NCCN)NC(=O)[C@@H]2[C@@H](O)CCN2C(=O)[C@H]([C@H](O)CCN)NC(=O)[C@H]([C@H](O)[C@@H](O)c2ccc(O)cc2)NC(=O)[C@@H]2C[C@@H](O)CN2C(=O)[C@H]([C@@H](C)O)NC1=O [CASPOFUNGIN]
- Activity [1]: 0.03 µg/mL
- Activity [2]: 0.03 µg/mL
- Activity [3]: 0.03 µg/mL
- Activity [4]: 0.03 µg/mL
- Activity [5]: 0.03 µg/mL
- Activity [6]: 0.5 µg/mL
- Activity [7]: 0.5 µg/mL
- Activity [8]: 4 µg/mL
- Activity [9]: 2 µg/mL
- Activity [10]: 0.03 µg/mL
- Activity [11]: 0.03 µg/mL
- Activity [12]: inactive
- inhibition (INH) [13]: 20%
- Activity [14]: 0.06 µg/mL
- Activity [15]: 0.03 µg/mL
- Activity [16]: Active
- Activity [17]: 0.06 µg/mL
- Activity [18]: 0.5 µg/mL
- Activity [19]: 4 µg/mL
- Activity [20]: 2 µg/mL
- Activity [21]: 1 µg/mL
- Activity [22]: 0.03 µg/mL
- Activity [23]: 0.03 µg/mL
- Activity [24]: 0.5 µg/mL
- Activity [25]: 0.5 µg/mL
- Activity [26]: 0.25 µg/mL
- Activity [27]: 0.5 µg/mL
- Activity [28]: 0.03 µg/mL
- Activity [29]: Active
